Source: PMC6409185 (Investigational new drugs, 2018)

Tests used:
Format in all cases: biochemical
Settings in all cases: relaxation assay in the presence of 100 μM compound
hTopo I = molecular target: T1, hTopo I (Homo sapiens, UniProt P11387); test: Relaxation assay for eukaryotic Topo I
T1 sequence (P11387 1-765): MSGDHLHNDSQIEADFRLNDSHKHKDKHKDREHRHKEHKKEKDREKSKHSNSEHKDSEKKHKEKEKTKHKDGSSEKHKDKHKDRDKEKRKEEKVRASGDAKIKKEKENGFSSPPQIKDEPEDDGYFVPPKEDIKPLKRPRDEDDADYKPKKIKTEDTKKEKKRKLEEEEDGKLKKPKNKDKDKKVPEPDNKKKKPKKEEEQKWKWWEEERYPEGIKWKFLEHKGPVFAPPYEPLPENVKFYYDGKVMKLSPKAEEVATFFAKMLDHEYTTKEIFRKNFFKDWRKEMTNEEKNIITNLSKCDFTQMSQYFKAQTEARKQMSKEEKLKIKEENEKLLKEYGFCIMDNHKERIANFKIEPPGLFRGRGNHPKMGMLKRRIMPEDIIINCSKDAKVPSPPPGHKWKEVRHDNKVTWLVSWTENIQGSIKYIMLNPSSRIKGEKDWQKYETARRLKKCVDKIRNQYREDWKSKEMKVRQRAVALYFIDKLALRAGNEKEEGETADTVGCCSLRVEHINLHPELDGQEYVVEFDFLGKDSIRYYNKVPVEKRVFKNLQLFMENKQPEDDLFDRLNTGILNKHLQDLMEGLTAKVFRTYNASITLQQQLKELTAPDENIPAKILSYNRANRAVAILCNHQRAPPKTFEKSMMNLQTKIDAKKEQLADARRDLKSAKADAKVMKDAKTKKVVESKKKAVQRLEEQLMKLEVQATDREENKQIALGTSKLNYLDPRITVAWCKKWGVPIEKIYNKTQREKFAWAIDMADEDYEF
How it was run: (§1)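 Commercial calf or human Topo I, 1 unit (the amount that fully relaxes 0.3 μg supercoiled pBR322), with 0.3 μg supercoiled pBR322 and test compound in 50 mM Tris-HCl pH 7.5, 100 mM NaCl, 10 mM MgCl2, 1 mM DTT, 50 μg/ml BSA. Run 15 min at 37°C, stopped with 25 mM EDTA. Products run on 1.2% agarose in TAE (2 V/cm, 15 h), stained with ethidium bromide, imaged and quantified.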

Calf Topo I (cTopo I) = test: Relaxation assay for eukaryotic Topo I
How it was run: as §1

E. coli Topo I = E. coli Topo I (Escherichia coli, UniProt P06612); test: Relaxation assay with E. coli Topo I
Chain of E. coli Topo I (P06612 whole entry): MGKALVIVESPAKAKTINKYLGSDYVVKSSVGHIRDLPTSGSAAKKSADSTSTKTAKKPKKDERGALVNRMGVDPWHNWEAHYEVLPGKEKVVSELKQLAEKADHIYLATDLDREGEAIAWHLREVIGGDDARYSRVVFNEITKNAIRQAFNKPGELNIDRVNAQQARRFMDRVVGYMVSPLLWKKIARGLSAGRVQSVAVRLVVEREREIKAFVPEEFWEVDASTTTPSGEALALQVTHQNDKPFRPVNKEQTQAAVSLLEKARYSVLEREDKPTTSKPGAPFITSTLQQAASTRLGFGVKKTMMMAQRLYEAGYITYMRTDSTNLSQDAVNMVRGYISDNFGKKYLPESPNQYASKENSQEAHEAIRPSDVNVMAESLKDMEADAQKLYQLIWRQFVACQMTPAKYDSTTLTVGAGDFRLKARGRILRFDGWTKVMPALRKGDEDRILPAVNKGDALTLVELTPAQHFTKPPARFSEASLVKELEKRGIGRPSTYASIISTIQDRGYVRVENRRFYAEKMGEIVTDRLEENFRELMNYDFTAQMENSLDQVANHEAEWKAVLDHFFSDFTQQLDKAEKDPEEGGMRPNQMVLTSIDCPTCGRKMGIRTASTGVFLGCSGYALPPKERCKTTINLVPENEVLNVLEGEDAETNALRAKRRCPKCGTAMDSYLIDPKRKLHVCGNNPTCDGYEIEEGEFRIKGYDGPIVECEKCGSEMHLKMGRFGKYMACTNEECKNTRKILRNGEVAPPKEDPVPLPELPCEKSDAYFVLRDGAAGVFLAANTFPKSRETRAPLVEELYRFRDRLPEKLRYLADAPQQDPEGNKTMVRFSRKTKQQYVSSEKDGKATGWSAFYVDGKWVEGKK

COc1c(N2CC[C@@H](CN)C2)c(F)cc2c(=O)c(C(=O)O)cn(C3CC3)c12 [UING-5-249]
No^2: inhibition of hTopo I (hTopo I) | inhibition of cTopo I (Calf Topo I (cTopo I)) | inhibition of E. coli Topo I (E. coli Topo I)
